The term MIC denotes the lowest concentration found to suppress growth.

Here are results for eight molecules from ChEMBL document CHEMBL1122539, “3-Substituent effect and 3-methylene substituent effect on the structure-reactivity relationship of 7 beta-(acylamino)-3-cephem-4-carboxylic acid derivatives studied by carbon-13 and IR spectroscopies” (J Med Chem, 1984).

A short description of series [1]: Rate constant (Kobs) obtained from IR spectroscopy.
A short description of series [2]: Geometrical mean of MIC calculated from MIC values for Escherichia coli NIHJ JC-2 and Klebsiella pneumoniae SRL-1. The class given is functional. The essentials: (§1)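 Agar dilution on sensitivity test agar with serial twofold antibiotic dilutions. Overnight tryptosoy broth cultures of E. coli NIHJ JC-2 and K. pneumoniae SRL-1 were diluted to about 10^6 cells/mL in the same broth, and one loopful was inoculated. Plates were incubated at 37 °C for 18–20 h. MIC was the lowest concentration inhibiting visible growth. The value is the geometric mean of the two strains' MICs.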

The nature of series [3]: Dissociation constant (Kobs) obtained from IR spectroscopy; f = Not detected. The class given is physicochemical.
A short description of series [4]: Geometrical mean of MIC calculated from MIC values for Escherichia coli NIHJ JC-2 and Klebsiella pneumoniae SRL-1. The class given is functional. In short, it runs like this: as §1

As to `O=C(Cc1cccs1)[N-]C1C(=O)N2C(C(=O)[O-])=C(C[n+]3ccccc3)CSC12.[Na+]` (stereo not given), the “10^2 kobsd (h^-1)” value in series [1] was found to be 47.3 obs.

On to `CC(=O)OCC1=C(C(=O)[O-])N2C(=O)C(NC(=O)Cc3cccs3)C2SC1.[Na+]` (stereo not given), for which, in series [2], the MIC was 25 µg/mL. For the same molecule, the “10^2 kobsd (h^-1)” value in series [1] is listed as 11.1 hr-1. With `O=C(Cc1ccccc1)NC1C(=O)N2C(C(=O)[O-])=C(Cl)CSC12.[Na+]` (stereo not given), the MIC in series [2] was 12.5 µg/mL. The “10^2 kobsd (h^-1)” value in series [1] came to 15.2 hr-1.

For the molecule `CS(=O)(=O)OC1=C(C(=O)[O-])N2C(=O)C(NC(=O)Cc3ccccc3)C2SC1.[Na+]` (stereo not given), the MIC in series [2] is 8.84 µg/mL. Also, the “10^2 kobsd (h^-1)” value in series [1] worked out at 46.5 hr-1. In the same order, the values of `O=C(Cc1ccccc1)NC1C(=O)N2C(C(=O)[O-])=CCSC12.[Na+]` (stereo not given) are 8.85 µg/mL and 3.1 hr-1. `COC1=C(C(=O)[O-])N2C(=O)C(NC(=O)Cc3ccccc3)C2SC1.[Na+]` (stereo not given): in series [3], the Log k result was “Not detected”. Besides, the MIC in series [4] is 17.7 µg/mL. Turning to `CCOC(=O)CC1=C(C(=O)[O-])N2C(=O)C(NC(=O)Cc3ccccc3)C2SC1.[Na+]` (stereo not given), in series [2], the MIC is greater than 100 µg/mL. Besides, in series [1], the “10^2 kobsd (h^-1)” value is given as 1.82 hr-1. Turning to `CC1=C(C(=O)[O-])N2C(=O)C(NC(=O)Cc3ccccc3)C2SC1.[Na+]` (stereo not given), the MIC in series [2] was 70.7 µg/mL. Besides, in series [1], the “10^2 kobsd (h^-1)” value was determined as 1.36 hr-1.
